Laboratory results published in ChEMBL document CHEMBL4390639, “Design, Synthesis, and Biological Evaluation of Novel Allosteric Protein Disulfide Isomerase Inhibitors” (J Med Chem, 2019).
Active and inactive are the calls of the source. No cut-off for these calls is given here.

Columns and labels:
[1] = test system: U-87 MG; experiment: Down regulation of E2F1 gene expression in human U87MG cells at 10 uM incubated for 4 hrs followed by bromouridine addition during last 30 mins of incubation by TRIzol-reagent based Bru-Seq analysis; format: functional, cell-based; details: U-87MG ATCC
[2] = test system: U-87 MG; experiment: Up regulation of INHBA gene expression in human U87MG cells at 10 uM incubated for 4 hrs followed by bromouridine addition during last 30 mins of incubation by TRIzol-reagent based Bru-Seq analysis relative to control; format: functional, U-87MG ATCC
How it was run: (§1)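 U87MG cells exposed to compound or DMSO vehicle for 4 h, with 2 mM bromouridine added for the final 30 min. Total RNA isolated with TRIzol; Bru-labelled nascent RNA captured on anti-BrdU antibody-conjugated magnetic beads and sequenced. Transcript abundance expressed as RPKM relative to DMSO. Experiment performed once.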

[3] = test system: U-87 MG; experiment: Down regulation of DUT gene expression in human U87MG cells at 10 uM incubated for 4 hrs followed by bromouridine addition during last 30 mins of incubation by TRIzol-reagent based Bru-Seq analysis relative to control; format: functional, U-87MG ATCC
[4] = test system: U-87 MG; experiment: Up regulation of MMP1 gene expression in human U87MG cells at 10 uM incubated for 4 hrs followed by bromouridine addition during last 30 mins of incubation by TRIzol-reagent based Bru-Seq analysis relative to control; format: functional, U-87MG ATCC; how it was run: as §1
[5] = test system: A 172; experiment: Antimigratory activity against human A172 cells at 10 uM measured after 4 hrs by Giemsa staining based transwell migration assay; format: functional, cell-based
How it was run: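 A172 cells (1 x 10^5) were treated with compound and seeded into inserts with 8.0 μm PET membrane in serum-free medium. DMEM with 10% FBS was in the lower well; wells without FBS served as control. After 4 h, migrated cells were Giemsa-stained and imaged at 10X, 5 fields per well.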

[6] = test system: U-87 MG; experiment: Up regulation of SLC7A11 gene expression in human U87MG cells at 10 uM incubated for 4 hrs followed by bromouridine addition during last 30 mins of incubation by TRIzol-reagent based Bru-Seq analysis relative to control; format: functional, U-87MG ATCC
How it was run: (§2)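 U87MG cells treated 4 h with test compound (10 or 16 μM, as per line) or DMSO; 2 mM bromouridine added for final 30 min. Total RNA isolated with TRIzol, Bru-labelled nascent RNA captured with anti-BrdU antibody magnetic beads and sequenced; transcript abundance (RPKM) compared with DMSO control. Single experiment.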

[7] = test system: U-87 MG; experiment: Up regulation of ADAMTS5 gene expression in human U87MG cells at 10 uM incubated for 4 hrs followed by bromouridine addition during last 30 mins of incubation by TRIzol-reagent based Bru-Seq analysis relative to control; format: functional, U-87MG ATCC; how it was run: as §1
[8] = test system: U-87 MG; experiment: Up regulation of HSPA1B gene expression in human U87MG cells at 10 uM incubated for 4 hrs followed by bromouridine addition during last 30 mins of incubation by TRIzol-reagent based Bru-Seq analysis relative to control; format: functional, U-87MG ATCC; how it was run: as §1
[9] = test system: U-87 MG; experiment: Up regulation of SLC7A5 gene expression in human U87MG cells at 10 uM incubated for 4 hrs followed by bromouridine addition during last 30 mins of incubation by TRIzol-reagent based Bru-Seq analysis relative to control; format: functional, U-87MG ATCC; how it was run: as §2
[10] = test system: U-87 MG; experiment: Up regulation of TRIB3 gene expression in human U87MG cells at 10 uM incubated for 4 hrs followed by bromouridine addition during last 30 mins of incubation by TRIzol-reagent based Bru-Seq analysis relative to control; format: functional, U-87MG ATCC; how it was run: as §2
[11] = test system: U-87 MG; experiment: Down regulation of MAD2L1 gene expression in human U87MG cells at 10 uM incubated for 4 hrs followed by bromouridine addition during last 30 mins of incubation by TRIzol-reagent based Bru-Seq analysis relative to control; format: functional, U-87MG ATCC
How it was run: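 Nascent transcription (Bru-seq) in U87MG cells: treatment at 10 μM for 4 h, with 2 mM bromouridine added for the final 30 min. Total RNA isolated with TRIzol; Bru-labelled RNA captured using anti-BrdU antibody on magnetic beads, then sequenced. Transcript traces reported as RPKM compared with DMSO-treated cells. Single experiment.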

[12] = test system: U-87 MG; experiment: Up regulation of NGF gene expression in human U87MG cells at 10 uM incubated for 4 hrs followed by bromouridine addition during last 30 mins of incubation by TRIzol-reagent based Bru-Seq analysis relative to control; format: functional, U-87MG ATCC; how it was run: as §1
[13] = test system: U-87 MG; experiment: Up regulation of PIR gene expression in human U87MG cells at 16 uM incubated for 4 hrs followed by bromouridine addition during last 30 mins of incubation by TRIzol-reagent based Bru-Seq analysis relative to control; format: functional, U-87MG ATCC; how it was run: as §1
[14] = test system: U-87 MG; experiment: Down regulation of AC006206.2 gene expression in human U87MG cells at 16 uM incubated for 4 hrs followed by bromouridine addition during last 30 mins of incubation by TRIzol-reagent based Bru-Seq analysis relative to control; format: functional, U-87MG ATCC; how it was run: as §1
[15] = test system: U-87 MG; experiment: Down regulation of KIAA0040 gene expression in human U87MG cells at 16 uM incubated for 4 hrs followed by bromouridine addition during last 30 mins of incubation by TRIzol-reagent based Bru-Seq analysis relative to control; format: functional, U-87MG ATCC
[16] = test system: U-87 MG; experiment: Down regulation of CTHRC1 gene expression in human U87MG cells at 16 uM incubated for 4 hrs followed by bromouridine addition during last 30 mins of incubation by TRIzol-reagent based Bru-Seq analysis relative to control; format: functional, U-87MG ATCC; how it was run: as §1
[17] = test system: U-87 MG; experiment: Up regulation of TRIM16L gene expression in human U87MG cells at 16 uM incubated for 4 hrs followed by bromouridine addition during last 30 mins of incubation by TRIzol-reagent based Bru-Seq analysis relative to control; format: functional, U-87MG ATCC
[18] = test system: U-87 MG; experiment: Up regulation of AC005324.3 gene expression in human U87MG cells at 16 uM incubated for 4 hrs followed by bromouridine addition during last 30 mins of incubation by TRIzol-reagent based Bru-Seq analysis relative to control; format: functional, U-87MG ATCC; how it was run: as §1
[19] = test system: U-87 MG; experiment: Up regulation of VEGFD gene expression in human U87MG cells at 16 uM incubated for 4 hrs followed by bromouridine addition during last 30 mins of incubation by TRIzol-reagent based Bru-Seq analysis relative to control; format: functional, U-87MG ATCC
[20] = test system: U-87 MG; experiment: Down regulation of BIRC3 gene expression in human U87MG cells at 16 uM incubated for 4 hrs followed by bromouridine addition during last 30 mins of incubation by TRIzol-reagent based Bru-Seq analysis relative to control; format: functional, U-87MG ATCC
[21] = test system: U-87 MG; experiment: Down regulation of H1F0 gene expression in human U87MG cells at 16 uM incubated for 4 hrs followed by bromouridine addition during last 30 mins of incubation by TRIzol-reagent based Bru-Seq analysis relative to control; format: functional, U-87MG ATCC
[22] = test system: U-87 MG; experiment: Down regulation of CSF3 gene expression in human U87MG cells at 16 uM incubated for 4 hrs followed by bromouridine addition during last 30 mins of incubation by TRIzol-reagent based Bru-Seq analysis relative to control; format: functional, U-87MG ATCC; how it was run: as §1
[23] = test system: U-87 MG; experiment: Down regulation of AC007848.1 gene expression in human U87MG cells at 16 uM incubated for 4 hrs followed by bromouridine addition during last 30 mins of incubation by TRIzol-reagent based Bru-Seq analysis relative to control; format: functional, U-87MG ATCC
[24] = test system: U-87 MG; experiment: Cytotoxicity against human U87MG cells assessed as inhibition of cell proliferation at 10 uM measured after 24 hrs treatment followed by 10 days by colony formation assay relative to control
[25] = test system: A 172; experiment: Induction of morphological changes in human A172 cells assessed as membrane blebbing at 11 uM measured after 48 hrs by Giemsa-staining based microscopic analysis; format: functional, cell-based

CCCCCN(CCCCC)S(=O)(=O)c1ccc(C(=O)/C=C/c2cccc(C#N)c2)cc1
Activity [1]: Active
fold change (FC) [2]: 27
fold change (FC) [3]: 2.3
fold change (FC) [4]: 32.1
Activity [5]: Active
fold change (FC) [6]: 20.8
fold change (FC) [7]: 9.6
fold change (FC) [8]: 107.2
fold change (FC) [9]: 16.8
fold change (FC) [10]: 34.1
fold change (FC) [11]: 2.4
fold change (FC) [12]: 10

COC(=O)c1cccc(/C=C/C(=O)c2cccc(O)c2)c1
fold change (FC) [13]: 4.3
fold change (FC) [14]: 3.9
fold change (FC) [15]: 2.6
fold change (FC) [16]: 3.4
fold change (FC) [17]: 4.9
fold change (FC) [18]: 5.3
fold change (FC) [19]: 6.2
fold change (FC) [20]: 3.3
fold change (FC) [21]: 2.7
fold change (FC) [22]: 8.3
fold change (FC) [23]: 2.9

N#Cc1cccc(/C=C/C(=O)c2ccc(O)cc2)c1
inhibition at 10 µM [24]: < 40%

CCCCCN(CCCCC)S(=O)(=O)c1ccc(C(=O)/C=C/c2cccc(O)c2)cc1
Activity [25]: Active
